# Arr AP2 block = inhibitors of human beta-arrestin and AP2 interaction | FITC-arrestin peptide / GST-AP2 beads, flow cytometry; AP2 beta2 appendage carries R879A mutation | inhibition, % at 10 µM | actives 0.31% (n = 340,000);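 active = inhibition above a set limit, near 3 SD of compounds lacking own fluorescence, cut at about 54% in these data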;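 note: plate controls were DMSO wells for no effect and 5 µM unlabelled arrestin peptide for full effect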
#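 system = GST-tagged AP2 beta2-adaptin appendage (R879A) on 4 µm glutathione beads | reagent = FITC-labelled arrestin peptide probe, 50 nM final | schedule = compound with beads 12 min RT, then probe 1 h RT | signal = HyperCyt-sampled flow cytometry, FL1 channel, ex 488/em 535 nm | read-out = percent response from loss of bead-bound FITC fluorescence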
# Lipid droplet = modulators of hepatic lipid droplet formation. AML12 mouse hepatocytes, oleate lipid droplets, BODIPY imaging. actives 0.4% (n = 240,000). inhibition, % at 6.5 µM;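 active = lipid droplet intensity inhibited by at least 50%, with more than 500 cells counted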
#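 Test system: AML12 hepatocytes (mouse); reagent: oleate loading, 100 µM; dosing: one dose, 6.5 µM compound; incubation: overnight exposure; signal: fluorescence imaging, 20x objective, two fields per well; read-out basis: % inhibition of corrected integrated BODIPY droplet signal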
# PfM18AAP inh-1 = blocks P. falciparum M18 aspartyl aminopeptidase. recombinant PfM18AAP, H-Glu-NHMec fluorogenic cleavage. inhibition, % at 7.35 µM. actives 1.2% (n = 290,000);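 active = inhibition above the campaign mean inhibition over all tested compounds plus 3 SD, cut at about 28% in these data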;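 note: 0% = plate median of test compound wells and 100% = 2 mM ZnCl2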
# m5-HT2A agonist = activates the mouse 5-HT2A serotonin receptor; P35363; CHO-K1 mHTR2A beta-arrestin complementation, luminescence; percent of 30 µM serotonin response; activation, % at 7.6 µM; actives 0.66% (n = 360,000); AID 624169;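 active = activation above a run cutoff, the mean activation of all tested compounds plus 3 SD, cut at about 14% in these data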;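 note: 0% = plate median of compound wells and 100% = 30 µM serotonin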
# sPLA2-III inh = Blocks human group III sPLA2 activity; inhibition, % at 12.2 µM; AID 743126; QFRET BODIPY PC-A2 liposome hydrolysis, fluorescence; Q9NZ20; actives 0.56% (n = 370,000);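 active = inhibition above mean plus 3 SD of compounds lying within the high and low control bounds, cut at about 19% in these data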;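 note: 0% = median of test compound wells and 100% = no enzyme DMSO wells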
# CendR NRP1 mod = NRP-1/CendR interaction modulation. actives 0.85% (n = 360,000). AID 602438. FAM-RPARPAR peptide binding to NRP-1, fluorescence polarization. O14786. inhibition, % at 25 µM;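 active = inhibition or corrected inhibition above about 18%, plus a signal ratio from 0.5 to 1.5, limit read from the data, passing the limit was not always enough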
# PfM18AAP inh-2 = confirmation of Plasmodium falciparum M18 aspartyl aminopeptidase inhibitors | shares compounds with PfM18AAP inh-1 | recombinant PfM18AAP, H-Glu-NHMec fluorogenic cleavage | inhibition, % at 7.35 µM | actives 28% (n = 2,400);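 active = mean inhibition over replicate wells above the hit cutoff set for the earlier primary screen, cut at about 29% in these data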;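 note: 0% = median of test compound wells and 100% = 2 mM ZnCl2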
# CTSL1 confirm = Cathepsin L (human) inhibition, confirmation; shares compounds with PfM18AAP inh-1; purified cathepsin L1, Z-Leu-Arg-MCA fluorescence; inhibition, % at 5.96 µM; 2,400 tested, under 10 active; AID 2178;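 active = average inhibition across replicates above the hit cutoff set in the earlier primary screen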;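 note: 0% = median of test compound wells and 100% = Z-Phe-Ala-diazomethylketone 1 µM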
# Target sequence (P07711 whole entry, looked up): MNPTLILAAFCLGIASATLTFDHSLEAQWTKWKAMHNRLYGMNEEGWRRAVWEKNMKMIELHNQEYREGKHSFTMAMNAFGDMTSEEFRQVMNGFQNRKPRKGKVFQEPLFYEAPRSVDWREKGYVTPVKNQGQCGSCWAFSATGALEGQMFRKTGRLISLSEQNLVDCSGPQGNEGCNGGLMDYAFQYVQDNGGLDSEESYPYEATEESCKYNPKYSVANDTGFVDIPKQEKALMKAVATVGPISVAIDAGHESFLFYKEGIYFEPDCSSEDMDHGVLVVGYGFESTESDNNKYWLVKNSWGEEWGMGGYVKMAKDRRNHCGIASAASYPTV
# Starred values were filed as active, the others as inactive; . = no result given. Rows were chosen to be rich in hits. Some 3.3% of all compounds tested hit in one or more screens of this group.
SMILES,Arr AP2 block,Lipid droplet,PfM18AAP inh-1,m5-HT2A agonist,sPLA2-III inh,CendR NRP1 mod,PfM18AAP inh-2,CTSL1 confirm
c1ccc(C(c2ccccc2)c2ccncc2)cc1,-1,.,.,-11,-10,3,.,.
NC(=O)c1ccc(N=Cc2c(O)n(Cc3ccco3)c(=O)[nH]c2=O)cc1,-16,3,11,0,-5,-54,.,.
COc1ccccc1-n1c(O)c(/C=C2\C=Nc3ccccc32)c(=O)[nH]c1=O,-19,-7,40*,-2,0,-32,43*,-9
CC(C)(C)c1ccc(O)c(N=Cc2c(O)ccc3ccccc23)c1,-21,1,89*,6,-22,-4,45*,3
NC(N)=N/N=C/c1ccc(N(c2ccccc2)c2ccccc2)cc1,-10,-7,7,-5,-2,25*,.,.
c1ccc(-c2nc3ccccc3nc2-c2ccc(CN3CCC(n4nnc5ccccc54)CC3)cc2)cc1,.,.,.,.,-3,.,.,.
CN1C(=O)C(Cc2ccc3c(c2)OCO3)C(=O)N(C)C1=O,.,1,34*,.,.,.,0,-3
CCN(CC)c1ccc(N=Cc2c(O)n(CCc3ccc(OC)c(OC)c3)c(=O)[nH]c2=O)cc1,2,2,17,4,2,-39,.,.
CC(C)C[C@H]1N=C(c2ccccc2)c2ccccc2N(CC(=O)NC(C)(C)C)C1=O,.,.,.,.,0,.,.,.
CC(=O)Nc1ccc(OCCF)cc1,4,16,0,3,7,26*,.,.
COCCOC(=O)c1c(N)n(Cc2ccc(OC)cc2)c2nc3ccccc3nc12,8,-2,35*,0,-13,7,-20,10
CN1C(=O)C(Cc2ccccc2)C(=O)N(C)C1=O,-17,.,.,-6,-1,4,.,.
C=CCn1cc(C=C2C(=O)NC(=O)NC2=O)c2ccccc21,-7,.,54*,4,3,-35,33*,-5
C[C@]12CC[C@H]3[C@@H](CCC4=CC(=O)CC[C@@H]43)[C@@H]1CC[C@@H]2O,4,.,.,0,14,1,.,.
C[C@]12CC[C@@H]3c4ccc(O)c(O)c4CC[C@H]3[C@@H]1CC[C@@H]2O,12,2,57*,4,-8,-3,92*,-4
CCN(CC)C(=O)Cn1cc(/C=C2\C(=O)NC(=O)N(c3ccccc3F)C2=O)c2ccccc21,25,.,35*,-9,-2,3,-7,-5
COc1cc(/C=C2\C(=O)NC(=O)N(c3ccccc3)C2=O)cc(OC)c1O,-8,2,36*,-4,4,-6,-39,6
Cc1ccc(N2C(=O)NC(=O)/C(=C\c3cc(C)n(-c4cc(C(=O)O)cc(C(=O)O)c4)c3C)C2=O)cc1,-7,-1,19,1,-3,-52,.,.
C=CCCC1(C2=CCCCC2)C(=O)NC(=O)NC1=O,-8,.,.,0,-2,-4,.,.
COc1cc(C)c(CN2CCN(c3ccccc3)CC2)cc1C,-6,.,1,-1,0,36*,.,.
CSc1ccccc1NP1(=O)OCC(C)([N+](=O)[O-])CO1 (stereo unspecified),40,.,.,-2,2,0,.,.
COC(=O)C1=C(c2ccc(OC(F)(F)F)cc2)C[C@@H]2CC[C@H]1N2C(=O)NCCOc1ccccc1,9,.,.,3,-7,2,.,.
N#CCC[C@@H]1CC[C@]2(CCCN(Cc3ccccn3)C2)O1,.,.,.,.,0,.,.,.
O=C1NC(=O)N(Cc2ccco2)C(=O)/C1=C/C=C/c1ccco1,16,9,35*,2,2,-211,-4,-2
N#Cc1c(/N=C/c2c(O)n(Cc3ccco3)c(=O)[nH]c2=O)sc2c1CCCC2,36,.,37*,19*,1,-88,-43,-4
SMILES,Arr AP2 block,Lipid droplet,PfM18AAP inh-1,m5-HT2A agonist,sPLA2-III inh,CendR NRP1 mod,PfM18AAP inh-2,CTSL1 confirm
CC1([N+](=O)[O-])COP(=O)(Nc2cccc(Br)c2)OC1 (stereo unspecified),-243,.,.,3,-8,2,.,.
CCN(CC)c1ccc(/C=N/c2sc3c(c2C#N)C2CCN3CC2)c(O)c1,-3,26,32*,1,.,132,-37,0
O=c1ccc2cc(OC3O[C@H](CO)[C@@H](O)[C@H](O)[C@H]3O)c(O)cc2o1 (stereo partly specified),-6,.,.,-2,0,-9,.,.
CC[C@@H](CO)NC(=O)[C@@H]1C=C2c3cccc4c3c(cn4C)C[C@H]2N(C)C1,2,2,3,.,0,41*,.,.
Clc1ccccc1CNC1CN2CCC1CC2 (stereo unspecified),-2,7,-1,-3,2,26*,.,.
Cc1nc(N2CCN(Cc3ccc4c(c3)OCO4)CC2)[nH]c(=O)c1C,8,0,1,-4,0,-7,.,.
O=C(NCCN1CCC2(CC1)C(=O)NCN2c1ccccc1)c1ccc(Cl)cc1,.,.,.,.,2,.,.,.
CCN1C(=O)NC(=O)/C(=C\c2cn(CC(=O)N3CCCCC3C)c3ccccc23)C1=O (stereo unspecified),40,4,16,7,.,-20,.,.
Oc1ccc(CC2CC3CCN2CC3)cc1O (stereo unspecified),4,.,57*,-1,4,1,28,-4
NNc1n[nH]c(=S)n1N,19,0,42*,-3,12,10,40*,3
O=C(O)Cn1cc(/C=C2\C(=O)NC(=O)N(c3ccc(Cl)cc3)C2=O)c2ccccc21,-6,16,26,4,-3,-48,.,.
O=c1[nH]c(=O)n(Cc2ccco2)c(O)c1/C=N/N1CCCCCC1,3,1,9,11,12,5,.,.
CN(Cc1cccc(-c2ccncc2)c1)C(=O)Oc1ccccc1Cc1ccccc1,.,.,.,-1,.,-1,.,.
O=C1NC(=O)C(=Cc2coc3ccc(O)cc3c2=O)C(=O)N1,37,9,39*,6,7,-37,19,-1
O=C1CC=C2C3CC4N(CCC45c4cc(O)c(O)cc4N1C25)CC3=CCBr (stereo unspecified),45,.,.,2,-14,26*,.,.
C=CC[N+]1(C)C2CCC1CC(O)C2 (stereo unspecified),14,10,4,4,-3,21*,.,.

# Assay outcomes as filed in PubChem BioAssay.
